We go through 75 variants from the RNAGym collection of RNA variant scans (doi:10.1126/science.aae0568).

The chains are these.
B1: tRNA (parent)
chain: GUUCCGUUGGCGUAAUGGUAACGCGUCUCCCUCCUAAGGAGAAGACUGCGGGUUCGAGUCCCGUACGGAACG

Fewer inactive variants are shown than the library holds. Bounds are passed on as bounds.

The variants in the data set derive from B1. Nature of the data set: yeast fitness relative to wild type (ratio to wild type); higher = fitter; tRNA-Arg(CCU), competitive growth, 37 C, YPD. Summed up: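 A pool of Saccharomyces cerevisiae strains, each with a tRNA-Arg(CCU) gene variant at the native genomic locus, was competed in YPD at 37°C for 24 hours across six parallel replicates. The variants had been chemically synthesised at a 3% per-site mutation rate over 69 sites, and gene amplicons before and after competition were read by 100-nucleotide paired-end sequencing. Darwinian fitness relative to wild type rested on changes in genotype frequencies. Genotypes required ≥ 100 starting reads, and estimates < 0.5 were set to 0.5.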
Consider GUUCCGCUGGCGUAAUGGUAACGCGUCUCCCUCCUAAGGAGAAGAAUGCGAGAUCGAGUCCAGUACGAAACG, for which the yeast fitness was determined as 0.579.
Then GUUCCGCUGGCGUAAUGGUAACGUGUCUCCCUCCUAAGGAGAAGACUGCGGGUACGAGUCCCGUACGGAACG, with at most 0.5; and GUUCCGCUGGCGUAAUGGUAACGCGUCUCCCUCCUAAGGAGAAGACUGCGGGUUCGAGUCCCGUGCGGAACG, with 0.95.
In the case of GUUCCGCUGGCGUAAUGGUAACGCGUCUCCCUCCUAAGGAGAAGACUGCGGGUUCGAGUCCCGUCCGGAACG, the yeast fitness stood at 0.912.
As to GUUCCGCUGGCGUAAUGGUAACGAGUCUCCCUCCUAAGGAGAAGACUGCGGGUUCGAGUCCCGUACGGAACG, the yeast fitness stood at 0.623.
With GUUCCGCUGGCGUAAUGGUAACGCGUAUCCCUCCUAAGGAGAAGACUGCGGGUUCGAGUCCCGGACGGAACG the figure was at most 0.5.
Regarding GUUCCGCUGGCGUAAUGGUAACGCGUCUCACUCCUAAGGAGAAGACUGCGGGUUCGAGUACCGUACGGAACG, the yeast fitness is at most 0.5.
GUUCCGCUGGCGUAAUGGUAACGCGUCUCCCUCUUAAGGAGAAGACUGCGGGUUCGAGUCCCGUAUGGAACG: the yeast fitness was at most 0.5.
With GUUCCGCUGGCGUAAUGGUAACGCGUCUCCCUCCUAAGGAGAAGACUGCGGGUUCGAGUCCCGUACGGCACG the figure was 0.921; with GUUCCGCUGGCGUAAUGGUAACGCGUCUCCCUCCUAAGGAGAAGACUGCGGGUUCGAGUCCCGUACGGGACG, 0.817.
As for GUUCCGCUGGCGUAAUGGUAACGCGUCUCCGUCUUAAGGAGAAGACUGCGGGUUUGAAUCUCGUACGCAACG, the yeast fitness was at most 0.5.
For GUUCCGCUGGCGUAAUGGUAACGCGUCUCCCUCCUAAGGGGAAGACUGCGGAUUCGAGUCCCGUCCGGAACG, the yeast fitness was at most 0.5.
In the case of GUUCCGCUGGCGUAAUGGUAACGCGUCUCCCUGCUAAGGAGAAGACUGCGGGUUCGAGUCCCGUACGGAGCG, the yeast fitness was determined as 0.57.
Then GUUCCGCUGGUGUAAUGGUAACGCGUCUCCCUCCUAAGCAGAAGUCUGCGGGUUCGAGUCUCGUACGGAACG, with at most 0.5; and GUUCCGCUGGCGUAAUGGUAACGCGUCUCCCUACUAAGGAGAAGACUGCGGGUUCGACUCCCGUACAGAACG, with 0.602; and GUUCCGCUGGGGGAAUGGUAACGCGUCUCUCUCCUAAGGAGAAGACUGCGGGUUCGAGUCCCGUACGGAACG, with at most 0.5.
For GUUCCGCUGGCGUAAUGGUAACGCGUCUCCCUCCUAAGGAGAAGACUGCGGGUUCGAGUCCCGUUCGGCACG, the yeast fitness was 0.532.
Then GUUCCGCUGGCGUAAUGGUAACGCGUCUCCCUCCUAAGGAGAAGAUUGCGGGUUCGAGGCCCGUACUGAACG, with at most 0.5.
With GUUCCGCUGGCGUAAUGGUAACGCGUCUCCCUACUAAGGAGAAGACUGAGGGUUCGAGUCCCGUACGGAACG the figure was at most 0.5; with GUUCCGCUGGGGUAAUGGUAACGUGUCUCCCUCCUAAGGAGAAGACUACGGGUUCGAGUCCCAUACGGAACG, at most 0.5.
For GUUCCGCUGGCGUAAUGGUAACGCGUCUCCGUCUUAAGGAGAAGACUGCGGGUUUGAAUCUCGUACGGAACG, the yeast fitness is 0.666.
As for GUUCCGCUGGCGUAAUGGUAACGUGUCUCGCUCCUAAGGAGAAGCCUGCGGGUUCGAGUCGCGUACGGAACG, the yeast fitness was at most 0.5.
With GUUCCGCUGGCGUAAUGGUAACGCGUCUCCCUCUUAAGGAGAAGACUGCGGGUUCGAGUCCCGUACGGAACG, the yeast fitness was 0.699.
Then GUUCCGCUGGCGUAAUGGUAACGCGUCUCCCUCCUAAGGAGAAGACUGCGGGUUCGAGUCCCGUACGGACCG, with 0.742; and GUUCCGCUGGCGUAAUGGUAACGCGUCUCCCUCCUAAGGAGAAGACUGCGGGUUCGAGUCCCGUACGGAUCG, with 0.692; and GUUCCGCUGGCGUAAUGGUAACGCGUCUCGCUCCUAAGGAGAAGACUGCGGGUUCGACUCCCGUAUGGAACG, with at most 0.5.
With GUUCCGCUGGCGUAAUGGUAACGCGUUUACCUCCUAAGGAGAAGACUGCGGGUUCGACUCCCGUACGGAACG the figure was at most 0.5; with GUUCCGCUGGCGUAAUGGUAACGGGUCUCCAUCCUAAGGAGAAGACUGCGGGUUCGAGUCCCGUACGGAACG, at most 0.5; with GUUCCGCUGGGGUAAUGGUAACGAGUCUCCCUCCUAAGGAGAAGACAGCGGGUUCGAGUCCCGCACUGAACG, at most 0.5.
With GUUCCGCUGGUGUAAUGGUAACGCGUCUCCCUCCUAAGCAGAAGUCUGCGGGUUCGAGUCCCGUACAGAACG the figure was at most 0.5; with GUUCCGCUGGAGUAAUGGUAACGCGUCUCCCUCCUAAGGAGAAGACUGCGGGUUCGAGUCCCGUACUGAACG, at most 0.5.
As for GUUCCGCUGGUGUAAUGGGAACGCGUCUUCCCCGUAAGGAGAAGACUGCGGCUUCGAGUCCCGUACGGAGCG, the yeast fitness was at most 0.5.
With GUUCCGCUGGCGUAAUGGUAACGCGUCUCCCUCCUAAGGAGAAGAAUGCGGGUUCGAGUCCCGUACGGAACG the figure was 0.798.
Then GUUCCGCUGGCGUAAUGGUAACGCGUCUCUCUCCUAAGGAGAAGACUGCGGGUUCGAGUCCCGUAGGGAACG, with at most 0.5.
Then GUUCCGCUGGCGUAAUGGUAACGCGUCUCCCUCCUAAGGAGUGGACUGCGGGUUCGAGUCCCGUACGGAACG, with 0.53; and GUUCCGCUGGCGUAAUGGUAACGCGUCUCCUUCCUUAGGAGACGACUGCGGGUUGGAGUCCCGUACGGAACG, with 0.539.
For the variant GUUCCGCUGGUGUAAUGGUAACGCGUCUCCCUCAUAAGGAGAAGCCUGCGGGUUCGAGUCCCGUACGAAACG, the yeast fitness is at most 0.5.
As to GUUCCGCUGGCGUAAUGGUAACGCGUCUCCUUCCUAAGGAGAAGACUGCGGAUUCGAGUCCCGUACGGAACG, the yeast fitness was at most 0.5.
With GUUCCGCUGGCGUAAUGGUAACGCGUCUCCCUCGUAAGCAGGAGAGUGCGGGUUCGAGUCGCGUACGGAACG the figure was 0.538; with GUUCCGCUGGCGUAAUGGUAACGAGUCUCCCUCCUAAGGAGAAGACUGCGGGUUCGAGUCUCGUACGGAACG, 0.543; with GUUCCGCUGGCGUAAUGGUAACGCGUCUCCCUCCUAAGGAGGAGACUGCGGGUUCGAGUCCCGUACGGAACG, 0.716.
With GUUCCGCUGGCGUAAUGGUAACGCGUCUCCCUUCUAAGGAGAAGACUGCGGGCUCGAGUCCCGUACGGAACG the figure was 0.599; with GUUCCGCUGGCGUAAUGGUAACGCGUCUCCCUCCUAAGGAGAAGCCUGCAGGUUCGAGUCCUGUACGGAACG, 0.547.
Then GUUCCGCUGGCGUAAUGGUAACGCGUCUCCGUCCUAAGGAGAAGACUGCGGGUUCGAGUCCCGUUCGGAACG, with 0.664; and GUUCCGCUGGCGUAAUGGUAACGCGUUUCCCUGGUAAGGAGAAAACUGCAGAUUCGAGUCCCGUACGGAACG, with at most 0.5; and GUUCCGCUGGCGUAAUGGUAACGCGUCUCCUGCCUAAGGAGAAGACUGCGGGUUCGAGUCCCGUACGGAACG, with 0.542.
Regarding GUUCCGCUGGCGUAAUGGUAAGGCGUCUCCCUCCUAAGGUGAAGACUGCGGGUUCGAGUCCCGUACGGCACG, the yeast fitness was found to be 0.574.
With GUUCCGCUGGCGUAAUGGUAACGCGUCUUCCUCCUAAGGAGAAGAUUGCGGGUUCGAGUCCCGUUCGGAACG the figure was at most 0.5; with GUUCCGCUGGCGUAAUGGUAACGCGUCUCCCUCCUAAGGAGACGACUGAGGGUUCAAGUCCCGUACGGAACG, at most 0.5; with GUUCCGCUGGCGUAAUGGUAACGCGUCUCCCUCUUAAGGAGAAGACUGCGGGUUAGAGUCCCGUGCGGAACG, at most 0.5.
With GUUCCGCUGGCGUAAUGGUAACGCGUCUCCCUGCUAAGGAGAAGACUGCGGGUUCGAGCCCCGUACGGAACG the figure was 0.59; with GUUCCGCUGGCGUAAUGGUAACGCGUCUCCCUCCUAAGGAGAUGACUGGGGGUUCGAGUCCCGUACGGAACG, at most 0.5; with GUUCCGCUGGCGUAAUGGUAACGCGUCUCCCUCCUAAGGAGGAGACUGCGGGUCCGAGUCCCGUACGGAACG, 0.549.
Then GUUCCGCUGGCGUAAUGGUAACGCGUCUCCCUCCUAAGGGGACGACUGCGGGUUCGAGUCCCGUACGGAACG, with 0.77; and GUUCCGCUGGCGUAAUGGUAACGCGUCUGCCUCCUAAGGAGAAGACUGUGGGUUCGAGUCCCGUACGGAACG, with 0.712; and GUUCCGCUGGGGUAAUGGUAACGCGCCUCCCUCCUAAGGAGAAGACUGCGGGUUCGAGUCCCGUACGGAACG, with at most 0.5.
Take GUUCCGCUGGCGUAAUGGUAACGCGUCUCUCUCCUAGGGAGAAGAUUGCGGCUUCGAGUCCGGUACGGACCG: the yeast fitness is at most 0.5.
In the case of GUUCCGCUGGCGUAAUGGUAACGCGUCUCCCUCCUAAGGAGCAGACUGCGGGUUUGAGUCCCGUACGGAACG, the yeast fitness is at most 0.5.
For GUUCCGCUGGCGUAAUGGUAACGCGUCUCCCUCCUAAGGUGUAGACUGCGGGUACGAGUCCCGUACGGAACG, the yeast fitness turned out to be 0.661.
With GUUCCGCUGGCGUAAUGGUAACGGGUCUCCCUCCUAAGGAGAAGACUGCGGGUUCGAGUCCCGUCCGGAACG the figure was at most 0.5; with GUUCCGCUGGCGUAAUGGUAACGCGUCUCCCUCCUAAGGAGAAGAUUGCGGGUUCGAGUCACUUACAGAACG, at most 0.5; with GUUCCGCUGGCGUAAUGGUAACGCGUGUCCCUCCUAAGGAGAAGACUGCGGGUUCGAGUCCCGUACGGAACG, 0.696.
With GUUCCGCUGGCGUAAUGGUAACGCGUAUCCCUCCUAAGGAGAAGACUGCGGGUUCGAGUCCCGUACGGAACG the figure was 0.894; with GUUCCGCUGGCGUAAUGGUAACGCGUCUCCCUUCUAAGGAGAAGACUGUGGGCUCGAGUCCCGUACGGAACG, 0.539; with GUUCCGCUGGCGUAAUGGUAACGCGUCUCCCUCGUUUGGAGAAGACUGCGGGUUCGAGUCCCGUACGGAACG, at most 0.5.
Turning to GUUCCGCUGGUGUAAUGGUAACGCGUCUCCCUCCUAAGGAGAAGACUGCGGGUUCGAGUCUCGUGCGCAACG, the yeast fitness was at most 0.5.
Regarding GUUCCGCUGGCGUAAUGGUAACGCGUCUCCGUCCUAAGGAAAAGACUGCGGCUUCGAGUUCGGUAGGGAACG, the yeast fitness is at most 0.5.
Then GUUCCGCUGGCGUAAUGGUAACGCGUCUCCCUUCUAAGGAGAAGACUGCGGGUUCGAGUCCCGUACGGAACG, with 0.713; and GUUCCGCUGGCGUAAUGGUAACGCGUUUCCCUCCUAAGGAGAAGUCUGCGGGUUCGAGUCCCGUAUGGAACG, with 0.617; and GUUCCGCUGGCGUAAUGGUAAUGCGUCUCCAUCCUAAAGAGAAGAGUGCGGGUUCGAGUCCCGUACCGAACG, with at most 0.5.
GUUCCGCUGGCGUAAUGGUAACGCGUCUCCCUCCUAAGGAGAAGUCUGCGGGUUCGAGUCCCGUACGGAACG: the yeast fitness worked out at 0.837.
As for GUUCCGCUGGCGUAAUGGUAACGCGUCUCCCUCCUAAGGAGAAGCCUGCGGGUUCGAGUCCCGUACGGAACG, the yeast fitness amounted to 0.761.
With GUUCCGCUGGGGAAAUGGUAACGCGUCUUCCUCCUAAGGAGAAGACUGCGGGUUCGAGUCCCGUACGGUACG the figure was at most 0.5; with GUUCCGCUGGCGUAAUGGUAACGCGUCUCCCUUCUAAGGAGAAGACUGUGGGUUCGAGUCCCGUACGGAUCG, at most 0.5; with GUUCCGCUGGCGUAAUGGUAACGCGUCUGCCUCCUAAGGAGAAGCCUGCGGGUUCGAGUCCGGUCCGGAACG, at most 0.5.
